Source: ChEMBL document CHEMBL3351600, “Sulfur, selenium and tellurium pseudopeptides: synthesis and biological evaluation” (Bioorg Med Chem, 2014)

Experiments:
[1] = test system: Micrococcus luteus; assay: Antimicrobial activity against Micrococcus luteus assessed as inhibition at 20 ug/6 mm disk after 1 to 2 days by agar diffusion assay; format: functional
In short: (§1)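 Standard agar diffusion: 6-mm paper disks loaded with 20 µg of compound were placed on inoculated plates. Inhibition-zone diameter (mm) was read after 1 and 2 days of growth.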

[2] = test system: Candida albicans; assay: Antimicrobial activity against Candida albicans assessed as inhibition at 20 ug/6 mm disk after 1 to 2 days by agar diffusion assay; format: functional; in short: as §1
[3] = test system: MDA-MB-231; assay: Growth inhibition of human MDA-MB-231 cells after 48 hrs; format: functional; settings: MDA-MB-231, 48 h
In short: (§2)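 NCI-60 human tumour cell line panel screen run at the US National Cancer Institute under its standard cytotoxicity protocol. It covers leukaemia, NSCLC, colon, CNS, melanoma, ovarian, renal, prostate and breast lines. An initial single-dose test was followed by five-dose testing with 48 h compound exposure.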

[4] = Lipophilicity, log K of the compound by HPLC analysis
[5] = test system: NCI-H460; assay: Growth inhibition of human NCI-H460 cells after 48 hrs; format: functional; settings: NCI-H460, 48 h; in short: as §2
[6] = test system: U-251; assay: Growth inhibition of human U251 cells after 48 hrs; format: functional; settings: U-251, 48 h
In short: (§3)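 Run by the NCI 58-cell-line screen under its standard cytotoxicity protocol. Compounds were first tested at a single dose, then at five doses. Cells were exposed to compound for 48 h.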

[7] = test system: M14; assay: Growth inhibition of human M14 cells after 48 hrs; format: functional; settings: M14, 48 h; in short: as §2
[8] = test system: HOP-62; assay: Growth inhibition of human HOP62 cells after 48 hrs; format: functional; settings: HOP-62, 48 h; in short: as §2
[9] = Growth inhibition of human OVCAR5 cells after 48 hrs; format: functional; settings: OVCAR-5, 48 h; in short: as §2
[10] = test system: Aspergillus niger; assay: Antimicrobial activity against Aspergillus niger assessed as inhibition at 20 ug/6 mm disk after 1 to 2 days by agar diffusion assay; format: functional; in short: as §1
[11] = test system: TK-10; assay: Growth inhibition of human TK10 cells after 48 hrs; format: functional; settings: TK-10, 48 h; in short: as §3
[12] = test system: Klebsiella pneumoniae; assay: Antimicrobial activity against Klebsiella pneumoniae assessed as inhibition at 20 ug/6 mm disk after 1 to 2 days by agar diffusion assay; format: functional; in short: as §1
[13] = test system: Pseudomonas aeruginosa; assay: Antimicrobial activity against Pseudomonas aeruginosa assessed as inhibition at 20 ug/6 mm disk after 1 to 2 days by agar diffusion assay; format: functional; in short: as §1
[14] = Growth inhibition of human PC3 cells after 48 hrs; format: functional; settings: PC-3, 48 h; in short: as §2
[15] = test system: A549; assay: Growth inhibition of human A549/ATCC cells after 48 hrs; format: functional; settings: A549, 48 h; in short: as §2
[16] = test system: NCI-H522; assay: Growth inhibition of human NCI-H522 cells after 48 hrs; format: functional; settings: NCI-H522, 48 h; in short: as §2
[17] = test system: Mycolicibacterium phlei; assay: Antimicrobial activity against Mycobacterium phlei assessed as inhibition at 20 ug/6 mm disk after 1 to 2 days by agar diffusion assay; format: functional; in short: as §1
[18] = test system: HL-60(TB); assay: Growth inhibition of human HL-60(TB) cells after 48 hrs; format: functional; settings: HL-60, 48 h; in short: as §2
[19] = Growth inhibition of human OVCAR3 cells after 48 hrs; format: functional; settings: OVCAR-3, 48 h; in short: as §2
[20] = Growth inhibition of human HCT15 cells after 48 hrs; format: functional; settings: HCT-15, 48 h; in short: as §2
[21] = Growth inhibition of human UACC62 cells after 48 hrs; format: functional; settings: UACC-62, 48 h; in short: as §3
[22] = Growth inhibition of human COLO205 cells after 48 hrs; format: functional; settings: COLO 205, 48 h; in short: as §2
[23] = Growth inhibition of human HCT116 cells after 48 hrs; format: functional; settings: HCT-116, 48 h; in short: as §2
[24] = test system: A-431; assay: Cytotoxicity against human A431 cells assessed as cell viability after 24 hrs incubation by MTT assay; format: functional, cell-based; settings: A-431, 24 h
In short: (§4)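 Cell lines came from DSMZ; primary human fibroblasts served as non-cancer controls. Cells were grown in medium with 10% FCS, seeded at 50,000 cells/ml, and grown 2 days at 37 °C, 10% CO2. Serial dilutions were then added for 24 h. MTT (final 0.5 mg/ml) was added for 2 h. Formazan was pelleted, PBS-washed, dissolved in isopropanol/0.4% HCl and read at 590 nm. Two parallel experiments were run. IC50 was taken as the concentration giving 50% of untreated-control absorbance.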

[25] = test system: NCI-H23; assay: Growth inhibition of human NCI-H23 cells after 48 hrs; format: functional; settings: NCI-H23, 48 h; in short: as §2
[26] = test system: SK-MEL-2; assay: Growth inhibition of human SK-MEL-2 cells after 48 hrs; format: functional; settings: SK-MEL-2, 48 h; in short: as §2
[27] = Cytotoxicity against human fibroblasts assessed as cell viability after 24 hrs incubation by MTT assay; format: cell-based; settings: Fibroblast; in short: as §4
[28] = test system: SW-620; assay: Growth inhibition of human SW620 cells after 48 hrs; format: functional; settings: SW-620, 48 h; in short: as §3
[29] = test system: SN12C; assay: Growth inhibition of human SN12C cells after 48 hrs; format: functional; in short: as §3
[30] = test system: K562; assay: Growth inhibition of human K562 cells after 48 hrs; format: functional; settings: K562, 48 h; in short: as §2
[31] = test system: NCI-H322M; assay: Growth inhibition of human NCI-H322M cells after 48 hrs; format: functional; settings: read-out: pLC50 (the source's name) (converted); in short: as §2
[32] = test system: IGROV-1; assay: Growth inhibition of human IGROV1 cells after 48 hrs; format: functional; settings: IGROV-1, 48 h; in short: as §2
[33] = read-out: pLC50 (the source's name) (converted)

## COc1ccc(N(CC(=O)NCCC[Te]c2ccccc2)C(=O)c2ccccc2)cc1
[1]
  diameter of the inhibition zone (DIZ): 13 mm
[2]
  diameter of the inhibition zone (DIZ): 0 mm
[3]
  GI50: 2.63 µM
  LC50: > 100 µM
[3]; read-out: pTGI (converted)
  TGI: 4.79 µM
[4]
  log K: -0.65
[5]
  GI50: 0.537 µM
[5]; [33]
  CC50: 8.71 µM
[5]; read-out: pTGI (converted)
  TGI: 2.4 µM
[6]
  GI50: 2.82 µM
[6]; [33]
  CC50: 74.1 µM
[6]; read-out: pTGI (converted)
  TGI: 9.33 µM
[7]
  GI50: 4.17 µM
[7]; [33]
  CC50: 63.1 µM
[7]; read-out: pTGI (converted)
  TGI: 15.5 µM
[8]
  GI50: 2.4 µM
[8]; [33]
  CC50: 18.2 µM
[8]; read-out: pTGI (converted)
  TGI: 5.37 µM
[9]
  GI50: 3.8 µM
  LC50: 52.5 µM
[9]; read-out: pTGI (converted)
  TGI: 11.5 µM
[10]
  diameter of the inhibition zone (DIZ): 10 mm
[11]
  GI50: 3.89 µM
  LC50: 69.2 µM
[11]; read-out: pTGI (converted)
  TGI: 11.5 µM
other
  Retention_time: 0.89 min
[12]
  diameter of the inhibition zone (DIZ): 12 mm
[13]
  diameter of the inhibition zone (DIZ): 9 mm
[14]
  GI50: 2.69 µM
  LC50: > 100 µM
[14]; read-out: pTGI (converted)
  TGI: 12.6 µM
[15]
  GI50: 0.38 µM
[15]; [33]
  CC50: 17.8 µM
[15]; read-out: pTGI (converted)
  TGI: 2.14 µM
[16]
  GI50: 3.09 µM
[16]; [33]
  CC50: 53.7 µM
[16]; read-out: pTGI (converted)
  TGI: 8.71 µM
[17]
  diameter of the inhibition zone (DIZ): 17 mm
[18]
  GI50: 2.14 µM
[18]; [33]
  CC50: > 100 µM
[18]; read-out: pTGI (converted)
  TGI: 5.75 µM
[19]
  GI50: 5.75 µM
[19]; [33]
  CC50: 56.2 µM
[19]; read-out: pTGI (converted)
  TGI: 20 µM
[20]
  GI50: 2.95 µM
[20]; [33]
  CC50: > 100 µM
[20]; read-out: pTGI (converted)
  TGI: 15.1 µM
[21]
  GI50: 2.51 µM
[21]; [33]
  CC50: 43.7 µM
[21]; read-out: pTGI (converted)
  TGI: 7.59 µM
[22]
  GI50: 2.57 µM
[22]; [33]
  CC50: > 100 µM
[22]; read-out: pTGI (converted)
  TGI: 6.03 µM
[23]
  GI50: 2.57 µM
[23]; [33]
  CC50: 44.7 µM
[23]; read-out: pTGI (converted)
  TGI: 10.2 µM
[24]
  IC50: 5 µM
[25]
  GI50: 3.16 µM
[25]; [33]
  CC50: > 100 µM
[25]; read-out: pTGI (converted)
  TGI: 9.33 µM
[26]
  GI50: 4.17 µM
[26]; [33]
  CC50: > 100 µM
[26]; read-out: pTGI (converted)
  TGI: 15.1 µM
[27]
  IC50: 7.5 µM
[28]
  GI50: 3.89 µM
[28]; [33]
  CC50: 56.2 µM
[28]; read-out: pTGI (converted)
  TGI: 14.5 µM
[29]
  GI50: 2.69 µM
  LC50: > 100 µM
[29]; read-out: pTGI (converted)
  TGI: 8.51 µM
[30]
  GI50: 5.13 µM
[30]; [33]
  CC50: > 100 µM
[30]; read-out: pTGI (converted)
  TGI: > 100 µM
[31]
  CC50: > 100 µM
[32]
  GI50: 2.88 µM
[32]; [33]
  CC50: 55 µM
[32]; read-out: pTGI (converted)
  TGI: 8.32 µM
